Measurements taken from ChEMBL document CHEMBL5029154, “Design, Synthesis, and Biological Evaluation of Organic Nitrite (NO2-) Donors as Potential Anticerebral Ischemia Agents” (J Med Chem, 2021).
The source made the active and inactive calls. No cut-off for these calls is given here.

Assays:
[1] = Neuroprotective activity against in OGD/R-induced rat cortical neuron apoptosis assessed as early apoptotic cells pretreated at 1.8 uM for 24 hrs followed by subjected to OGD for 2 hrs measured after 24 hrs under normoxic condition by PI/FITC-H staining based flow cytometry (reference value: 58.46%); assay type: functional, Cortical neurone
[2] = Drug metabolism assessed as nitric oxide release in presence of bovine plasma at 200 uM measured after 1 hr by Griess reagent based assay; assay type: ADME, cell-free, Bos taurus; settings: cattle
[3] = GSH reactivity assessed as reaction rate measured at 32 equiv of GSH upto 24 hrs by HPLC analysis; assay type: ADME
Rattus norvegicus [4] = test: Neuroprotective activity against middle cerebral artery occlusion-induced ischemia-reperfusion injury Sprague-Dawley rat model assessed as decrease in neurologic deficit scores at 95 to 9500 microg/kg, iv treated immediately reperfusion measured after 24 hrs; assay type: functional, organism-based; settings: dose 95-9500 µg/kg
Procedure, shortened: (§1)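 Male SD rats (12 weeks, 200–220 g; N = 8/group) underwent MCAO under […] (350 mg/kg) using a nylon intraluminal suture for 2 h, then reperfusion. Compound (95, 950 or 9500 μg/kg) was given iv immediately after reperfusion; where used, PTIO 1 mg/kg iv was given 30 min before. At 24 h, blinded scoring covered Longa neurological deficit, TTC infarct area/whole area, and edema from wet/dry brain weight (105 °C, 24 h).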

[5] = Stability of the compound in rat plasma assessed as half life at 200 uM measured after 24 hrs by HPLC analysis; assay type: ADME, cell-free
Rattus norvegicus [6] = test: Neuroprotective activity against middle cerebral artery occlusion-induced ischemia-reperfusion injury Sprague-Dawley rat model assessed as decrease in brain infarct volume at 95 to 9500 microg/kg, iv treated immediately reperfusion in presence of PTIO measured after 24 hrs; assay type: functional, organism-based; settings: dose 95-9500 µg/kg; procedure, shortened: as §1
Rattus norvegicus [7] = test: Neuroprotective activity against middle cerebral artery occlusion-induced ischemia-reperfusion injury Sprague-Dawley rat model assessed as increase in CD31 expression in cerebral ischemic penumbra at 95 to 950 microg/kg, iv treated immediately reperfusion measured after 24 hrs by immunofluoresence assay; assay type: functional, organism-based; settings: dose 95-950 µg/kg
[8] = Stability of the compound in pH 7.4 saline assessed as half life at 200 uM measured after 24 hrs by HPLC analysis; assay type: physicochemical; settings: saline pH 7.4, pH 7.4
Rattus norvegicus [9] = test: Neuroprotective activity against middle cerebral artery occlusion-induced ischemia-reperfusion injury Sprague-Dawley rat model assessed as decrease in cerebral infarct volume at 950 microg/kg, iv pretreated for 2 hrs followed by reperfusion measured after 24 hrs in presence of PTIO; assay type: functional, organism-based; settings: dose 950.0 µg/kg
Procedure, shortened: (§2)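 Male SD rats (N = 8/group) were dosed iv at 95, 950 or 9500 μg/kg 2 h before 2 h MCAO (nylon suture, chloral hydrate anesthesia), then reperfused. Where used, PTIO 1 mg/kg iv was given 30 min before compound. At 24 h, blinded assessment covered Longa deficit score, TTC-stained 2 mm sections (infarct area/whole area), and edema by wet/dry weight.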

[10] = Neuroprotective activity against in OGD/R-induced rat cortical neuron apoptosis assessed as late apoptotic cells pretreated at 1.8 uM for 24 hrs followed by subjected to OGD for 2 hrs measured after 24 hrs under normoxic condition by PI/FITC-H staining based flow cytometry (reference value: 6.31%); assay type: functional, Cortical neurone
Rattus norvegicus [11] = test: Neuroprotective activity against middle cerebral artery occlusion-induced ischemia-reperfusion injury Sprague-Dawley rat model assessed as decrease in cerebral edema degree at 95 to 9500 microg/kg, iv pretreated for 2 hrs followed by reperfusion measured after 24 hrs; assay type: functional, organism-based; settings: dose 95-9500 µg/kg; procedure, shortened: as §2

- Drug metabolism [2]: Metabolite_Detected
- Activity [3]: 0.056 h⁻¹
- half-life at 200 µM [5]: 5.3 h
- half-life at 200 µM [8]: 38.5 h
Structure (SMILES): O=C(/C(=C/c1ccccc1)C[N+](=O)[O-])c1ccccc1
- Activity [1]: 7.21%
- Activity (Rattus norvegicus [4]): Active
- Activity (Rattus norvegicus [6]): inactive
- Activity (Rattus norvegicus [7]): Active
- Activity (Rattus norvegicus [9]): inactive
- Activity [10]: 1.72%
- Activity (Rattus norvegicus [11]): Active
